The source of these data is ChEMBL document CHEMBL4613248, “Twelfth-Position Deuteration of Nevirapine Reduces 12-Hydroxy-Nevirapine Formation and Nevirapine-Induced Hepatocyte Death” (J Med Chem, 2020).

Data set [1] concerns Hepatocyte. The data set is described as follows: Induction of change in FUBP3 protein expression in human primary hepatocytes at 10 uM incubated for 48 hrs by relative-quantitation label-free proteomics analysis relative to NVP. The class given is cell-based. In a few lines:
(§1)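 Cryoplateable pooled human hepatocytes (10 mixed-sex donors per pool; three pools), adhered overnight, then given fresh medium containing compound (10 μM), NVP (10 μM) or vehicle (0.1% DMSO) for 48 h. Lysate reduced (DTT) and alkylated (iodoacetamide), acetone-precipitated and digested with trypsin. Label-free Top10 nanoLC-MS with precursor ion area quantitation; unpaired t test P values, Cohen's d effect size.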

Data set [2] concerns Hepatocyte. The data set is described as follows: Induction of change in RBM39 protein expression in human primary hepatocytes at 10 uM incubated for 48 hrs by relative-quantitation label-free proteomics analysis relative to NVP. The class given is cell-based. In a few lines:
as §1

Data set [3] concerns Cytochrome P450. As to the kind of experiment: Drug metabolism in human primary hepatocytes assessed as Cytochrome P450-mediated formation of 8-OHNVP at 10 uM incubated for 24 to 48 hrs by uHPLC-MS analysis. The class given is ADME, cell-based. Put shortly: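 Cryoplateable pooled human hepatocytes (10 mixed-sex donors per pool, three lots), adhered overnight, then 10 μM substrate or vehicle (0.1% DMSO) for 24 or 48 h in InVitroGRO CP medium. Medium extracted with 50% acetonitrile, dried, reconstituted in methanol; uHPLC-Orbitrap MS/MS for monooxygenated metabolites, high-resolution MS for O-glucuronide.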

Data set [4] deals with Cytochrome P450. As to the kind of experiment: Drug metabolism in human liver microsomes assessed as Cytochrome P450-mediated formation of 12-OHNVP at 10 uM […] in presence of CYP2C19 inhibitor (+)-N-3-benzyl-nirvanol and NADPH regenerating reagents by uHPLC-MS analysis. The class given is ADME. A general note: Liver microsomes are vesicles of endoplasmic reticulum, rich in cytochrome P450 enzymes.

In data set [5] the target is T1, Cytochrome P450 1A2 (Homo sapiens, UniProt P05177).
T1 sequence (P05177 whole entry): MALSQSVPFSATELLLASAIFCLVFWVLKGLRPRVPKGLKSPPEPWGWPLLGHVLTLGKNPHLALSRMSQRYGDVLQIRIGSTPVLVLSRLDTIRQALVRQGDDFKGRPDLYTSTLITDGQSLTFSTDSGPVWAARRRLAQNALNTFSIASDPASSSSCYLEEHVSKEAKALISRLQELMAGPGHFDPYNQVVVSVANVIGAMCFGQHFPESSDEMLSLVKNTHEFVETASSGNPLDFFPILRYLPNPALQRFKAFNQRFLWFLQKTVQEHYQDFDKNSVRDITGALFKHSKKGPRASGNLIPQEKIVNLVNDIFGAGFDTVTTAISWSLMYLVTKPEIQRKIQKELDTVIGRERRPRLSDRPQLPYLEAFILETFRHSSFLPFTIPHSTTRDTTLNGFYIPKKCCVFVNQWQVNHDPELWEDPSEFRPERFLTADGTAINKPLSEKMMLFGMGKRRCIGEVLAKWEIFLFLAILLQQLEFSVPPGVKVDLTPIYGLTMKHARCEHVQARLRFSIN
The data set is described as follows: Drug metabolism assessed as human CYP1A2-mediated formation of 12-OHNVP at 10 uM pre-incubated for 30 mins followed by addition of NADPH regenerating reagents by uHPLC-MS analysis. The class given is ADME. To be noted: recombinant enzyme. Put shortly: (§2)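 Insect-cell microsomes with single cDNA-expressed human P450 (100 nM) in 0.1 M potassium phosphate; 10 μM substrate prewarmed 5 min at 37 °C with NADPH-regenerating system, reaction started by adding microsomes; 30 min at 37 °C, 0.1% DMSO. Stopped, dried, reconstituted in methanol; triple-quadrupole SRM (12-OH 283.1→223.0, 2-OH 283.1→160.9, 3-OH 283.1→241.9), peak height; three replicates, mean ± SD.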

Data set [6] concerns Hepatocyte. As to the kind of experiment: Induction of change in Slc9a3r1 protein expression in C57BL/6J mouse primary hepatocytes at 400 uM incubated for 8 hrs by relative-quantitation label-free proteomics analysis relative to NVP. The class given is cell-based. Put shortly: (§3)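 Fresh primary hepatocytes from male C57BL/6J mice aged 8–13 weeks, adhered overnight, then given fresh medium containing compound (400 μM), NVP (400 μM) or vehicle (0.2% DMSO) for 8 h. Lysate reduced (DTT) and alkylated (iodoacetamide), acetone-precipitated and digested with trypsin. Label-free Top10 nanoLC-MS with precursor ion area quantitation; unpaired t test P values, Cohen's d effect size.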

The subject of data set [7] is Hepatocyte. The data set is described as follows: Induction of change in SARNP protein expression in human primary hepatocytes at 10 uM incubated for 48 hrs by relative-quantitation label-free proteomics analysis relative to NVP. The class given is cell-based. In a few lines: as §1
Data set [8] addresses T2, Cytochrome P450 2A6 (Homo sapiens, UniProt P11509).
T2 sequence (P11509 whole entry): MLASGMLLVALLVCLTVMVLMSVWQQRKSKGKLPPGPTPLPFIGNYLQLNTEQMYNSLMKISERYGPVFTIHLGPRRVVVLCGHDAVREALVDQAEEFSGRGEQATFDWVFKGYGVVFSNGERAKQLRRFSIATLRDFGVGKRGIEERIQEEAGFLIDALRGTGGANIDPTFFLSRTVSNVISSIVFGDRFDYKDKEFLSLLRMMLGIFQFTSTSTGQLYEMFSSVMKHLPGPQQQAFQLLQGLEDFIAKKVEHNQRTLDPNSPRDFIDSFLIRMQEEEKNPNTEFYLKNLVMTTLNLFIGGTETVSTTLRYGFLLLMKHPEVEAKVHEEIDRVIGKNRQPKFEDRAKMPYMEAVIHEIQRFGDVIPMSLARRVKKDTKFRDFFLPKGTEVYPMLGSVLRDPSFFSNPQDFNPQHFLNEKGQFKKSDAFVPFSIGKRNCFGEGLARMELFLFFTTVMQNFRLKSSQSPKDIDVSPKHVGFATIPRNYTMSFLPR
As to the kind of experiment: Drug metabolism assessed as human CYP2A6-mediated formation of 12-OHNVP at 10 uM pre-incubated for 30 mins followed by addition of NADPH regenerating reagents by uHPLC-MS analysis. The class given is ADME. The note with it: recombinant enzyme. Put shortly:
as §2

Data set [9] is described as follows: Drug metabolism in C57BL/6J mouse primary hepatocytes assessed as Cytochrome P450-mediated formation of 2-OHD3NVP at 10 uM incubated for 24 hrs by uHPLC-MS analysis. The class given is ADME, cell-based. Put shortly: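 Fresh hepatocytes from male C57BL/6J mice (8–13 weeks), adhered overnight, then 10 μM substrate or vehicle (0.1% DMSO) for 24 h. Medium extracted with acetonitrile (50% final), dried, reconstituted in methanol; uHPLC-Orbitrap targeted SIM plus PRM (monooxygenated metabolites) or high-resolution ions (O-glucuronides, 459.1510/462.1700 ±5 ppm); four experimental replicates.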

Data set [10] deals with Hepatocyte. As to the kind of experiment: Induction of change in 5-Mar protein expression in C57BL/6J mouse primary hepatocytes at 400 uM incubated for 8 hrs by relative-quantitation label-free proteomics analysis relative to NVP. The class given is cell-based. Put shortly: as §3
In data set [11] the test system is Hepatocyte. The data set is described as follows: Induction of change in Acy3 protein expression in C57BL/6J mouse primary hepatocytes at 400 uM incubated for 8 hrs by relative-quantitation label-free proteomics analysis relative to NVP. The class given is cell-based. In a few lines:
as §3

Data set [12] relates to Hepatocyte. The data set is described as follows: Induction of change in Mrpl1 protein expression in C57BL/6J mouse primary hepatocytes at 400 uM incubated for 8 hrs by relative-quantitation label-free proteomics analysis relative to NVP. The class given is cell-based. In a few lines: as §3
Data set [13] concerns the target Cytochrome P450 3A4 (Homo sapiens, UniProt P08684). The data set is described as follows: Drug metabolism assessed as human CYP3A4-mediated formation of 12-OHNVP at 10 uM pre-incubated for 30 mins followed by addition of NADPH regenerating reagents by uHPLC-MS analysis. The class given is ADME. To be noted: recombinant enzyme. Put shortly: as §2

Chain of Cytochrome P450 3A4 (P08684 whole entry): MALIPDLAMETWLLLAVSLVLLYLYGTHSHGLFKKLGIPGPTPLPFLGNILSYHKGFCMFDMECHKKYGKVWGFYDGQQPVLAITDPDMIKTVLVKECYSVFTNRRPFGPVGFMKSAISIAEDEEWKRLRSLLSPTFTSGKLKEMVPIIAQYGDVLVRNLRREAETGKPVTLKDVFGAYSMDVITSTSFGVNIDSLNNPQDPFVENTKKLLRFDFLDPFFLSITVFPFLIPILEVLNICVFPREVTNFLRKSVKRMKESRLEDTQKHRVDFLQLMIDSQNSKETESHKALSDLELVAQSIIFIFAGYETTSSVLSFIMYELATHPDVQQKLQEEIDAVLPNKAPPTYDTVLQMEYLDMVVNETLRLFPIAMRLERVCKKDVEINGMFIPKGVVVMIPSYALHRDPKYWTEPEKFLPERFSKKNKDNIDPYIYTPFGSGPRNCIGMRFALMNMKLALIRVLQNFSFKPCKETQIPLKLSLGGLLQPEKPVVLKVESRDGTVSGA

In the case of `[2H]C([2H])([2H])c1ccnc2c1NC(=O)c1cccnc1N2C1CC1`, the “fold change (FC)” value is recorded as -1.47 in data set [1]; 1.7 in data set [2]; 2.5 in data set [6]; -1.65 in data set [7]; -2.14 in data set [10]; 1.6 in data set [11]. In data set [12], the “fold change (FC)” value is -1.87. Besides, the Drug metabolism entry in data set [3] is “Metabolite_Notdetected”; in data set [4], “Metabolite_Detected”; in data set [5], “Metabolite_Detected”; in data set [8], “Metabolite_Detected”; in data set [9], “Metabolite_Detected”; in data set [13], “Metabolite_Detected”.
